Measured values reported in ChEMBL document CHEMBL4270524, “Enhanced antimalarial activity of plasmepsin V inhibitors by modification of the P2 position of PEXEL peptidomimetics” (Eur J Med Chem, 2018).
Activity calls are given as the source filed them. The rule behind the calls is not given here. Square brackets hold non-standard residues; d marks the D form. Peptide text beside a SMILES is read from it. * marks the point of attachment. Dip = N[C@H](C(=O)O)C(c1ccccc1)c1ccccc1; Sta = CC(C)C[C@H](N)[C@@H](O)CC(=O)O; Gly(cPent) = N[C@H](C(=O)O)C1CCCC1; Igl = N[C@H](C(=O)O)C1Cc2ccccc2C1; Chg = N[C@H](C(=O)O)C1CCCCC1; NHPhenethyl = c1ccc(CCN*)cc1; Phg = N[C@H](C(=O)O)c1ccccc1; Tle = CC(C)(C)[C@H](N)C(=O)O; Nva = CCC[C@H](N)C(=O)O; Abu = CC[C@H](N)C(=O)O; Cbz = O=C(OCc1ccccc1)*

Tests used:
Plasmodium falciparum = test: Antiplasmodial activity against ring-stage Plasmodium falciparum 3D7 assessed as reduction in parasite viability after 72 hrs by LDH assay; type: functional, organism-based; settings: 3D7, 72 h
Method in brief: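 Sorbitol-synchronised early ring-stage parasites grown in RPMI-HEPES with L-glutamine and Albumax II, exposed to ten-point compound titrations in DMSO (≤0.02% final) for 72 h. Parasitemia read by LDH activity (NADH consumption) relative to DMSO control. EC50 from 4-parameter variable-slope sigmoidal fit; means and SD of three independent experiments.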

HepG2 = test: Cytotoxicity against human HepG2 cells after 48 hrs by CellTiter-Glo assay; type: functional, cell-based; settings: HepG2, 48 h
Method in brief: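 Cells kept in DMEM with 10% FCS at 37 °C, 5% CO2. 1 × 10^4 cells seeded per well and exposed to a 10-point compound titration for 48 h at 37 °C. Viability normalised to DMSO (100%) and 10 µM bortezomib (0%). EC50 given as mean and SD of three experiments.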

[1] = Inhibition of recombinant Plasmodium vivax plasmepsin 5 expressed in High five insect cells using DABCYLRNKRTLAQKQ-E-EDANS as substrate measured after 120 mins by fluorescence assay
Method in brief: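 Enzyme purified by anti-FLAG affinity then Superdex 75 gel filtration. Each well held 2.5 ng enzyme and 12 µM (Km) substrate in 25 mM Tris-HCl/25 mM MES pH 6.4 with 0.005% Tween-20 and 1% DMSO final. Ten-point 1-in-3 compound dilutions. Fluorescence read at ex 340/em 495 nm. IC50 from four-parameter fit constrained to 0 and 100%; mean and SD, n=3.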

[2] = target: Plasmepsin V (Plasmodium falciparum (isolate 3D7)) (UniProt Q8I6Z5); test: Inhibition of plasmepsin 5 in Plasmodium falciparum 3D7 co-expressing PfEMP3-GFP infected in human erythrocytes assessed as accumulation of uncleaved PfEMP3-GFP at 1 to 10 uM after 3 hrs by immunoblot analysis; type: cell-based
Method in brief: (§1)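 Parasites cultured in O+ erythrocytes at 4% haematocrit in RPMI 1640 with 25 mM HEPES pH 7.4, 0.2% bicarbonate, 0.5% Albumax II under 5% CO2/5% O2 gas at 37 °C. Magnet-purified 24–34 h trophozoites treated 3 h at 37 °C; DMSO vehicle control. Saponin-lysed pellets run on SDS-PAGE and probed with anti-GFP, with HSP70 as loading control. ECL read-out, quantified by densitometry.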

[3] = target: Plasmepsin V (Plasmodium falciparum (isolate 3D7)) (UniProt Q8I6Z5); test: Inhibition of plasmepsin 5 in Plasmodium falciparum 3D7 co-expressing PfEMP3-GFP infected in human erythrocytes assessed as accumulation of uncleaved PfEMP3-GFP after 3 hrs by immunoblot analysis; type: cell-based; method in brief: as §1
[4] = target: Plasmepsin V (Plasmodium falciparum (isolate 3D7)) (UniProt Q8I6Z5); test: Inhibition of plasmepsin 5 in Plasmodium falciparum 3D7 co-expressing PfEMP3-GFP infected in human erythrocytes assessed as accumulation of uncleaved PfEMP3-GFP at 1 to 20 uM after 3 hrs by immunoblot analysis; type: cell-based; method in brief: as §1

Sequence of Plasmepsin V (Plasmodium falciparum (isolate 3D7)) (Q8I6Z5 whole entry, looked up): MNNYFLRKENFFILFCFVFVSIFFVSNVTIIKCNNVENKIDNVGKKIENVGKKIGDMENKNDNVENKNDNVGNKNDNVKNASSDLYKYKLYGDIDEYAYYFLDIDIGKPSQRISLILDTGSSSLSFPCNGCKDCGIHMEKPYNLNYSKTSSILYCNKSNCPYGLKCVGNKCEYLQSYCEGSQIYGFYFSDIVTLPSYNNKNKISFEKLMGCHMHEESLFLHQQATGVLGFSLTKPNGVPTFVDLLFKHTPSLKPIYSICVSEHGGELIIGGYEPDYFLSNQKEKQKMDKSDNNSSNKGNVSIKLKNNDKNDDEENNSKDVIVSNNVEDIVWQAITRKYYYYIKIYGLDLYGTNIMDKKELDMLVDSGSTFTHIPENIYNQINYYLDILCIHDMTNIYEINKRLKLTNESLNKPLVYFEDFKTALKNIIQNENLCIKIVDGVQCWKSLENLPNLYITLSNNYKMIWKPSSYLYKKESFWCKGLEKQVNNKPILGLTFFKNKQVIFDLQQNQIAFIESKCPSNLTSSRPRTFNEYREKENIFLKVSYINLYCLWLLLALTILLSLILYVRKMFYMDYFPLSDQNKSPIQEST

For CC(C)C[C@H](NC(=O)[C@@H](NC(=O)[C@H](CCCNC(=N)N)NS(=O)(=O)Cc1ccccc1)C(C)C)[C@@H](O)CC(=O)NCCc1ccccc1, the EC50 (Plasmodium falciparum) was 4.03 µM, the EC50 (HepG2) was > 40 µM and the IC50 [1] was 0.123 µM.

In the case of CC(C)C[C@H](NC(=O)[C@@H](NC(=O)[C@H](CCONC(=N)N)NC(=O)OCc1ccccc1)C(C)C)[C@@H](O)CC(=O)NCCc1ccccc1, the EC50 (Plasmodium falciparum) is reported as 0.43 µM, the EC50 (HepG2) is reported as > 40 µM and the inhibition [2] is reported as “Active”. The IC50 [1] was 0.019 µM.

With CC(C)C[C@H](NC(=O)[C@@H](NC(=O)[C@H](CCCNC(=N)N)NC(=O)OCc1ccccc1)[C@H](C)c1ccccc1)[C@@H](O)CC(=O)NCCc1ccccc1 the EC50 (Plasmodium falciparum) was > 10 µM, the EC50 (HepG2) was 35.4 µM and the IC50 [1] was > 10 µM.

For CCC(CC)[C@H](NC(=O)[C@H](CCCNC(=N)N)NC(=O)OCc1ccccc1)C(=O)N[C@@H](CC(C)C)[C@@H](O)CC(=O)NCCc1ccccc1, the EC50 (Plasmodium falciparum) was 4.11 µM, the EC50 (HepG2) was > 40 µM and the IC50 [1] was 0.112 µM.

In the case of CC(C)C[C@H](NC(=O)[C@@H](NC(=O)[C@H](CCCNC(=N)N)NC(=O)OCc1ccccc1)[C@H](O)c1ccccc1)[C@@H](O)CC(=O)NCCc1ccccc1, the EC50 (Plasmodium falciparum) is reported as > 10 µM, the EC50 (HepG2) is reported as > 40 µM and the IC50 [1] is reported as 6.56 µM.

With CC(C)C[C@H](NC(=O)[C@@H](NC(=O)[C@H](CCCNC(=N)N)NC(=O)OCc1ccccc1)C(C)(C)O)[C@@H](O)CC(=O)NCCc1ccccc1 the EC50 (Plasmodium falciparum) was > 10 µM, the EC50 (HepG2) was > 40 µM and the IC50 [1] was 3.01 µM.

In the case of CC(C)C[C@H](NC(=O)[C@@H](NC(=O)[C@H](CCONC(=N)N)NC(=O)OCc1ccccc1)C1CCCCC1)[C@@H](O)CC(=O)NCCc1ccccc1, the inhibition [3] is reported as “Active”, the EC50 (Plasmodium falciparum) is reported as 0.09 µM and the EC50 (HepG2) is reported as > 40 µM. It also gave an IC50 [1] of 0.005 µM.

With CC(C)C[C@H](NC(=O)[C@@H](NC(=O)[C@H](CCONC(=N)N)NC(=O)OCc1ccccc1)c1ccccc1)[C@@H](O)CC(=O)NCCc1ccccc1 the EC50 (Plasmodium falciparum) was 0.07 µM, the inhibition [4] was “Active” and the EC50 (HepG2) was > 40 µM. For the same compound, the IC50 [1] was 0.003 µM.

For CC[C@H](C)[C@H](NC(=O)[C@H](CCONC(=N)N)NC(=O)OCc1ccccc1)C(=O)N[C@@H](CC(C)C)[C@@H](O)CC(=O)NCCc1ccccc1, the EC50 (Plasmodium falciparum) was 0.18 µM and the IC50 [1] was 0.016 µM.

With CC(C)C[C@H](NC(=O)[C@H](C)NC(=O)[C@H](CCCNC(=N)N)NC(=O)OCc1ccccc1)[C@@H](O)CC(=O)NCCc1ccccc1 (Cbz-Arg-Ala-[Sta]-NHPhenethyl) the EC50 (Plasmodium falciparum) was > 10 µM, the EC50 (HepG2) was > 40 µM and the IC50 [1] was 7.18 µM.

CC[C@H](C)[C@H](NC(=O)[C@H](CCCNC(=N)N)NC(=O)OCc1ccccc1)C(=O)N[C@@H](CC(C)C)[C@@H](O)CC(=O)NCCc1ccccc1 (Cbz-Arg-Ile-[Sta]-NHPhenethyl) showed an EC50 (Plasmodium falciparum) of 1.03 µM and an IC50 [1] of 0.026 µM.

With CC(C)C[C@H](NC(=O)[C@H](CCCNC(=N)N)NC(=O)OCc1ccccc1)C(=O)N[C@@H](CC(C)C)[C@@H](O)CC(=O)NCCc1ccccc1 (Cbz-Arg-Leu-[Sta]-NHPhenethyl) the EC50 (Plasmodium falciparum) was 5 µM, the EC50 (HepG2) was > 40 µM and the IC50 [1] was 0.165 µM.

With CC(C)C[C@H](NC(=O)[C@H](Cc1ccccc1)NC(=O)[C@H](CCCNC(=N)N)NC(=O)OCc1ccccc1)[C@@H](O)CC(=O)NCCc1ccccc1 (Cbz-Arg-Phe-[Sta]-NHPhenethyl) the EC50 (Plasmodium falciparum) was > 10 µM, the EC50 (HepG2) was > 40 µM and the IC50 [1] was 3.12 µM.

With CC(C)C[C@H](NC(=O)[C@H](CO)NC(=O)[C@H](CCCNC(=N)N)NC(=O)OCc1ccccc1)[C@@H](O)CC(=O)NCCc1ccccc1 (Cbz-Arg-Ser-[Sta]-NHPhenethyl) the EC50 (Plasmodium falciparum) was > 10 µM, the EC50 (HepG2) was > 40 µM and the IC50 [1] was > 10 µM.

For CC(C)C[C@H](NC(=O)[C@@H](NC(=O)[C@H](CCCNC(=N)N)NC(=O)OCc1ccccc1)[C@@H](C)O)[C@@H](O)CC(=O)NCCc1ccccc1 (Cbz-Arg-Thr-[Sta]-NHPhenethyl), the EC50 (Plasmodium falciparum) was > 10 µM, the EC50 (HepG2) was > 40 µM and the IC50 [1] was 2.02 µM.

With CC(C)C[C@H](NC(=O)[C@@H](NC(=O)[C@H](CCCNC(=N)N)NC(=O)OCc1ccccc1)C(C)C)[C@@H](O)CC(=O)NCCc1ccccc1 (Cbz-Arg-Val-[Sta]-NHPhenethyl) the EC50 (Plasmodium falciparum) was 3.39 µM, the EC50 (HepG2) was > 40 µM and the IC50 [1] was 0.116 µM.

In the case of CC[C@H](NC(=O)[C@H](CCCNC(=N)N)NC(=O)OCc1ccccc1)C(=O)N[C@@H](CC(C)C)[C@@H](O)CC(=O)NCCc1ccccc1 (Cbz-Arg-[Abu]-[Sta]-NHPhenethyl), the EC50 (Plasmodium falciparum) is reported as 3.14 µM, the EC50 (HepG2) is reported as > 40 µM and the IC50 [1] is reported as 0.507 µM.

With CC(C)C[C@H](NC(=O)[C@@H](NC(=O)[C@H](CCCNC(=N)N)NC(=O)OCc1ccccc1)C1CCCCC1)[C@@H](O)CC(=O)NCCc1ccccc1 (Cbz-Arg-[Chg]-[Sta]-NHPhenethyl) the inhibition [3] was “Active”, the EC50 (Plasmodium falciparum) was 1.22 µM and the EC50 (HepG2) was 36.7 µM. It also gave an IC50 [1] of 0.029 µM.

In the case of CC(C)C[C@H](NC(=O)[C@@H](NC(=O)[C@H](CCCNC(=N)N)NC(=O)OCc1ccccc1)C(c1ccccc1)c1ccccc1)[C@@H](O)CC(=O)NCCc1ccccc1 (Cbz-Arg-[Dip]-[Sta]-NHPhenethyl), the EC50 (Plasmodium falciparum) is reported as > 10 µM, the EC50 (HepG2) is reported as > 40 µM and the IC50 [1] is reported as > 10 µM.

For CC(C)C[C@H](NC(=O)[C@@H](NC(=O)[C@H](CCCNC(=N)N)NC(=O)OCc1ccccc1)C1CCCC1)[C@@H](O)CC(=O)NCCc1ccccc1 (Cbz-Arg-[Gly(cPent)]-[Sta]-NHPhenethyl), the EC50 (Plasmodium falciparum) was 2.73 µM, the EC50 (HepG2) was > 40 µM and the IC50 [1] was 0.055 µM.

Compound CC(C)C[C@H](NC(=O)[C@@H](NC(=O)[C@H](CCCNC(=N)N)NC(=O)OCc1ccccc1)C1Cc2ccccc2C1)[C@@H](O)CC(=O)NCCc1ccccc1 (Cbz-Arg-[Igl]-[Sta]-NHPhenethyl) has an EC50 (Plasmodium falciparum) of 6.18 µM, an EC50 (HepG2) of 23.5 µM and an IC50 [1] of 0.661 µM.

CCC[C@H](NC(=O)[C@H](CCCNC(=N)N)NC(=O)OCc1ccccc1)C(=O)N[C@@H](CC(C)C)[C@@H](O)CC(=O)NCCc1ccccc1 (Cbz-Arg-[Nva]-[Sta]-NHPhenethyl) showed an EC50 (Plasmodium falciparum) of 2.4 µM and an IC50 [1] of 0.116 µM.

With CC(C)C[C@H](NC(=O)[C@@H](NC(=O)[C@H](CCCNC(=N)N)NC(=O)OCc1ccccc1)c1ccccc1)[C@@H](O)CC(=O)NCCc1ccccc1 (Cbz-Arg-[Phg]-[Sta]-NHPhenethyl) the EC50 (Plasmodium falciparum) was 1.36 µM, the inhibition [4] was “Active” and the EC50 (HepG2) was > 40 µM. The IC50 [1] was 0.024 µM.

For CC(C)C[C@H](NC(=O)[C@@H](NC(=O)[C@H](CCCNC(=N)N)NC(=O)OCc1ccccc1)C(C)(C)C)[C@@H](O)CC(=O)NCCc1ccccc1 (Cbz-Arg-[Tle]-[Sta]-NHPhenethyl), the EC50 (Plasmodium falciparum) was > 10 µM, the EC50 (HepG2) was > 40 µM and the IC50 [1] was 6.7 µM.

In the case of O[C@@H](c1cc(C(F)(F)F)nc2c(C(F)(F)F)cccc12)[C@H]1CCCCN1 [(S,R)-MEFLOQUINE], the EC50 (Plasmodium falciparum) is reported as 0.013 µM and the EC50 (HepG2) is reported as 9.8 µM.

CC(C)C[C@H](NC(=O)[C@H](Cc1ccccc1)NC(=O)c1cnccn1)B(O)O [BORTEZOMIB] gave an EC50 (HepG2) of 0.01 µM.

In the case of CCN(CC)CCCC(C)Nc1ccnc2cc(Cl)ccc12 (centres undefined) [CHLOROQUINE], the EC50 (Plasmodium falciparum) is reported as 0.006 µM and the EC50 (HepG2) is reported as 10.1 µM.
